Assay results of several laboratories.
Compare with care: the assays were run in different laboratories. ≈ marks a conversion by molar mass, not a printed value.

The MIC of CC(=O)NCN1N=C(C)C(=NNn2c(-c3ccccc3)nc3ccccc3c2=O)C1=O is reported as 120 µM (≈ 50 µg/mL) (Trichophyton rubrum; microbial growth, broth dilution).
The IC50 of c1cnc2nc(-c3ccc4c(c3)OCO4)c(NCCN3CCOCC3)n2c1 is reported as greater than 100 µM (Leishmania amazonensis; parasite growth, MTT; 72 h, promastigote).
For Cc1nc2ccc(-c3ccc(OC(F)(F)F)cc3)cc2c(O)c1C#N, the IC50 was greater than 10 µM (HEK293; cell growth or viability).
For c1ccc(-c2ccc(CNCC3(N4CCCC4)COC3)o2)cc1, the viability was 74.2% (T98G; cell growth or viability; 30 µM, 48 h).
For CC(C)(C)CC(C)(C)Nc1c(-c2ccc(Cl)cc2)nc2ncccn12, the IC50 was 36.4 µM (Leishmania amazonensis; parasite growth, MTT; 72 h, promastigote).
For Cc1cccc2cc(CNCC3(N4CCCC4)COC3)cnc12, the viability was 92.1% (T98G; cell growth or viability; 30 µM, 48 h).
Cc1ccc(/C=C2/SC(=Nc3ccccc3)NC2=O)c(C)c1 has an IC50 of greater than 10 µM (HEK293; cell growth or viability).
O=C1NN=C(N=Cc2ccc(O)c(O)c2)C1=NNn1c(-c2ccccc2)nc2ccccc2c1=O has an MIC of 107 µM (≈ 50 µg/mL) (Trichophyton rubrum; microbial growth, broth dilution).
With COc1ccc(Sc2ccc(C)cc2)c(OC)c1OC the IC50 was 40.3 µM (Leishmania braziliensis; parasite growth, MTT; 24 h, promastigote).
The GI50 of COc1ccc(-c2ccc(-c3ccc(C(=N)N)nc3)s2)cc1Cl is reported as 1.67 µM (NCI-H322M; cell growth or viability, SRB).
With COc1ccc(S(=O)(=O)c2ccc(C)cc2)c(OC)c1OC the IC50 was 91.7 µM (Leishmania braziliensis; parasite growth, MTT; 24 h, promastigote).
With COc1ccc(Nc2c(-c3ccc4c(c3)OCO4)nc3ncccn23)cc1 the IC50 was greater than 100 µM (Leishmania amazonensis; parasite growth, MTT; 72 h, promastigote).
With Cc1[nH]c(C)c(C(F)(F)F)c(=O)c1-c1ccc(Oc2ccc(OC(F)(F)F)cc2)cc1 the IC50 was greater than 10 µM (HEK293; cell growth or viability).
COc1ccc(-c2nc3ncccn3c2NC(C)(C)CC(C)(C)C)cc1O gave an IC50 of greater than 100 µM (Leishmania amazonensis; parasite growth, MTT; 72 h, promastigote).
The IC50 of O=C(Nc1cccc(-c2cccc(-c3nc4ccccc4[nH]3)c2)c1)NC1CC1c1ccccc1 (stereo not shown) is reported as greater than 10 µM (HEK293; cell growth or viability).
CC1=NN(CNc2ccc(C(=O)O)cc2)C(=O)C1=NNn1c(-c2ccccc2)nc2ccccc2c1=O gave an MIC of 101 µM (≈ 50 µg/mL) (Trichophyton rubrum; microbial growth, broth dilution).
